This passage reports Ki, IC50 and Activity results from ChEMBL document CHEMBL4011624, “The 1,2,4-Triazolo[4,3-a]pyrazin-3-one as a Versatile Scaffold for the Design of Potent Adenosine Human Receptor Antagonists. Structural Investigations to Target the A2A Receptor Subtype” (J Med Chem, 2017).

In one series the target is T1, Adenosine receptor A1 (Homo sapiens, UniProt P30542).
T1 sequence (P30542 whole entry): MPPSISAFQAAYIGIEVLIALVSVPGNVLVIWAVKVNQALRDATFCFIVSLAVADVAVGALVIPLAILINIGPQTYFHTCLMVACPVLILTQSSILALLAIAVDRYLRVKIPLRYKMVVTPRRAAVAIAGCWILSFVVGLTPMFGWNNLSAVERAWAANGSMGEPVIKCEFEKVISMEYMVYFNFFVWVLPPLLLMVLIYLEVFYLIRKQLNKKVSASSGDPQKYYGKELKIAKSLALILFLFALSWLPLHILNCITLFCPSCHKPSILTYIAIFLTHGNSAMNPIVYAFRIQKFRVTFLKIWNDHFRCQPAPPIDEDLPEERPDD
As to the kind of experiment: Displacement of [3H]CCPA from human adenosine receptor A1 expressed in CHO cell membranes after 3 hrs by microbeta scintillation counting method. On the technique in general: In a radioligand displacement assay an active substance lowers the binding of a labelled ligand.

The target of series [1] is T2, Adenosine receptor A2a (Homo sapiens, UniProt P29274). The series can be described thus: Displacement of [3H]NECA from human adenosine receptor A2A expressed in CHO cell membranes after 3 hrs by microbeta scintillation counting method.
Another series has as its target T3, Adenosine receptor A3 (Homo sapiens, UniProt P0DMS8).
T3 sequence (P0DMS8 whole entry): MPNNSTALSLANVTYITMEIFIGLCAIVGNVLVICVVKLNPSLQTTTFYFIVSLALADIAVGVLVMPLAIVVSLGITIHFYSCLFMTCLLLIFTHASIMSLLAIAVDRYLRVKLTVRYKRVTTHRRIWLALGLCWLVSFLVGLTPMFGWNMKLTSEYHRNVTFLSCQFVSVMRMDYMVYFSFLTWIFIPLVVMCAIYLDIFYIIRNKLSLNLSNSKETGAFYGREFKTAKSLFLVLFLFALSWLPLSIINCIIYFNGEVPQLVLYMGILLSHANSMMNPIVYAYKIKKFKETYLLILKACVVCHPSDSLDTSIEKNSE
The series can be described thus: Displacement of [3H]HEMADO from human adenosine receptor A3 expressed in CHO cell membranes after 3 hrs by microbeta scintillation counting method.

In a further series the target is T4, Adenosine receptor A2b (Homo sapiens, UniProt P29275).
T4 sequence (P29275 whole entry): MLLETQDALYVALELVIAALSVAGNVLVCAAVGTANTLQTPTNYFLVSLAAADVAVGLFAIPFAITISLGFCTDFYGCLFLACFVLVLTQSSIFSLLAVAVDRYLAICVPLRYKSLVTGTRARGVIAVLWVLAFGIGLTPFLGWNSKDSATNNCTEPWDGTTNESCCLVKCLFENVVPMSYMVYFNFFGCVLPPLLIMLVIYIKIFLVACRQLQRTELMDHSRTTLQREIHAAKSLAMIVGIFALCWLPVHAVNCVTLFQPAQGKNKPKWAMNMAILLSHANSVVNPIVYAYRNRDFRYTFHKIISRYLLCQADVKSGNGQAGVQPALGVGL
The series can be described thus: Antagonist activity at human adenosine receptor A2B expressed in CHO cell membranes assessed as inhibition of NECA-induced increase of cAMP accumulation preincubated for 10 mins followed by NECA addition measured after 10 mins by GloSensor cAMP assay. It counts as functional, cell-based. The essentials: (§1)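 Receptors stably transfected in CHO cells. Antagonism read as inhibition of the NECA-stimulated rise in cAMP levels. IC50 values were derived from dose-response curves.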

Series [2] has as its target T2, Adenosine receptor A2a. As to the kind of experiment: Antagonist activity at human adenosine receptor A2A expressed in CHO cell membranes assessed as inhibition of NECA-induced increase of cAMP accumulation preincubated for 10 mins followed by NECA addition measured after 10 mins by GloSensor cAMP assay. Format: functional, cell-based. The essentials:
as §1
For orientation: Cyclic AMP is a second messenger, typically raised through Gs and lowered through Gi signalling.

Series [3] deals with SH-SY5Y. The series can be described thus: Neuroprotective activity against MPP+-induced toxicity in human SH-SY5Y cells assessed as increase in cell viability at 15 nM pretreated for 1 hr followed by MPP+ addition measured after 24 hrs by Celltiter-Glo luminescent assay. It counts as functional, cell-based. The essentials:
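SH-SY5Y human neuroblastoma cells were exposed to MPP+ at 1.5 mM for 24 h, with test agent present, and cell viability was then measured. The MPP+ level was chosen from a pilot range of 50 μM to 3 mM over 24 h.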
For orientation: Cellular ATP, detected with luciferase, serves as a proxy for viable cell number.

In series [4] the test system is SH-SY5Y. The series can be described thus: Cytotoxicity against human SH-SY5Y cells assessed as increase in cell viability at 0.5 to 30 nM after 24 hrs by Celltiter-Glo luminescent assay. It counts as cell-based. The settings on record: 0.03 µM.
The subject of series [5] is SH-SY5Y. As to the kind of experiment: Neuroprotective activity against MPP+-induced toxicity in human SH-SY5Y cells assessed as increase in cell viability at 15 nM pretreated for 1 hr followed by MPP+ addition measured after 24 hrs in the presence of human adenosine receptor A2A agonist CGS21680 by Celltiter-Glo luminescent assay. It counts as functional, cell-based. The essentials: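 SH-SY5Y cells were given MPP+ (1.5 mM, 24 h) plus test agent at 15 nM, together with the A2A agonist CGS21680 at 10 to 100 nM, and cell viability was then measured.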

SMILES strings stand for the structures. Activity calls are given as the source filed them. The calls are words filed in the database; no cut-off is given here.

As usually defined, the Ki is the dissociation constant of the complex between target and ligand, obtained from inhibition or displacement. By IC50 is commonly meant the point on the concentration scale where inhibition reaches its midpoint.

T2 sequence (P29274 whole entry): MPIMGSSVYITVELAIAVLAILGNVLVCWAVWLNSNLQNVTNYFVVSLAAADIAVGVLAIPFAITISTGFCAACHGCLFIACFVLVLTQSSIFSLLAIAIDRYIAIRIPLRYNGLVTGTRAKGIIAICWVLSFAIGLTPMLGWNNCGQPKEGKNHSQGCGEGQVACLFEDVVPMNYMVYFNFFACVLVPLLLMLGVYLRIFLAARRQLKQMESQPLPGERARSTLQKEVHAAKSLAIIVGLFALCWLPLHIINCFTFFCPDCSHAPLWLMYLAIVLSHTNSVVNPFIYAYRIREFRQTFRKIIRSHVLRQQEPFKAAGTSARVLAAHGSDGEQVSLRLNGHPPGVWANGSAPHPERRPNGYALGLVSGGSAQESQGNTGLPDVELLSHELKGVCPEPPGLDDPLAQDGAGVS

For `CCOc1ccc(-c2cn3c(=O)n(-c4ccccc4)nc3c(N)n2)cc1`, the Ki on Adenosine receptor A1 was over 30000 nM; at Adenosine receptor A2a [1], 2.9 nM; on Adenosine receptor A3 it was over 30000 nM. The concentration for half-maximal inhibition (IC50) on Adenosine receptor A2b is over 30000 nM; on Adenosine receptor A2a [2] it was 98 nM.
As for `O=c1[nH]c(-c2ccccc2)cn2c(=O)n(-c3ccccc3)nc12`, the inhibition constant Ki at Adenosine receptor A1 was over 30000 nM; on Adenosine receptor A2a [1] it was over 30000 nM; on Adenosine receptor A3, 96 nM. Also, the IC50 at Adenosine receptor A2b is over 30000 nM.
Consider `COc1ccc(-n2nc3c(N)nc(C)cn3c2=O)cc1`, for which the inhibition constant Ki at Adenosine receptor A1 came out at 1740 nM; at Adenosine receptor A2a [1], 1040 nM; at Adenosine receptor A3, 255 nM. Also, the IC50 on Adenosine receptor A2b was over 30000 nM.
On to `Nc1nc(-c2ccc(O)cc2)cn2c(=O)n(-c3ccccc3)nc12`, for which the Ki on Adenosine receptor A1 was found to be 45 nM; at Adenosine receptor A2a [1], 45 nM; at Adenosine receptor A3 it was 53 nM. The IC50 at Adenosine receptor A2b was over 30000 nM.
In the case of `Nc1nc(-c2cccc(OCc3ccccc3)c2)cn2c(=O)n(-c3ccccc3)nc12`, the Ki at Adenosine receptor A1, on Adenosine receptor A2a [1] and at Adenosine receptor A3 was over 30000 nM in each case. Further, the IC50 at Adenosine receptor A2b was over 30000 nM.
Regarding `Cc1ccc(-c2cn3c(=O)n(-c4ccccc4)nc3c(N)n2)cc1`, the inhibition constant (Ki) on Adenosine receptor A1, on Adenosine receptor A2a [1] and on Adenosine receptor A3 was over 30000 nM each time. In addition, the concentration for half-maximal inhibition (IC50) on Adenosine receptor A2b was over 30000 nM.
Consider `COc1ccc(-c2cn3c(=O)n(-c4ccccc4)nc3c(N)n2)cc1`, for which the Ki is over 30000 nM at Adenosine receptor A1, 7.2 nM at Adenosine receptor A2a [1] and over 30000 nM on Adenosine receptor A3. Also, the 50% inhibitory concentration (IC50) is over 30000 nM at Adenosine receptor A2b and 180 nM on Adenosine receptor A2a [2]. Further, in the series on SH-SY5Y [3], the result was Active. Besides, in the series with SH-SY5Y [4], the Activity result is listed as “Non-Toxic”. The outcome in the series on SH-SY5Y [5] was inactive.
On to `COc1ccccc1-n1nc2c(=O)[nH]c(-c3ccccc3)cn2c1=O`, for which the Ki on Adenosine receptor A1 was 2140 nM; at Adenosine receptor A2a [1], over 30000 nM; on Adenosine receptor A3, 5200 nM. In addition, on Adenosine receptor A2b, the IC50 is over 30000 nM.
In the case of `O=c1[nH]c(-c2ccc(O)cc2)cn2c(=O)n(-c3ccccc3)nc12`, the Ki is 616 nM at Adenosine receptor A1, over 30000 nM at Adenosine receptor A2a [1] and 207 nM at Adenosine receptor A3. Moreover, on Adenosine receptor A2b, the IC50 is over 30000 nM.
Turning to `Nc1ccc(-n2nc3c(N)nc(-c4ccccc4)cn3c2=O)cc1`, the inhibition constant (Ki) at Adenosine receptor A1 came out at 8.9 nM; on Adenosine receptor A2a [1], 3480 nM; on Adenosine receptor A3, 650 nM. Also, at Adenosine receptor A2b, the IC50 is over 30000 nM.
Turning to `Nc1nc(-c2ccc(OCC3CC3)cc2)cn2c(=O)n(-c3ccccc3)nc12`, the inhibition constant (Ki) at Adenosine receptor A1, on Adenosine receptor A2a [1] and at Adenosine receptor A3 was over 30000 nM in each case. On Adenosine receptor A2b, the IC50 was over 30000 nM.
With `COc1cccc(-c2cn3c(=O)n(-c4ccccc4)nc3c(=O)[nH]2)c1`, the inhibitory constant (Ki) on Adenosine receptor A1, at Adenosine receptor A2a [1] and at Adenosine receptor A3 was over 30000 nM throughout. For the same molecule, the IC50 on Adenosine receptor A2b is over 30000 nM.
As to `Nc1nc(-c2ccccc2)cn2c(=O)n(-c3ccc([N+](=O)[O-])cc3)nc12`, the values for the Ki on Adenosine receptor A1, at Adenosine receptor A2a [1] and on Adenosine receptor A3 were 8.1 nM, 402 nM and over 30000 nM, respectively. Besides, at Adenosine receptor A2b, the half-maximal inhibitory concentration (IC50) is over 30000 nM.
Turning to `Nc1nc(-c2ccccc2)cn2c(=O)n(-c3ccccc3)nc12`, the Ki on Adenosine receptor A1 came out at 13 nM; at Adenosine receptor A2a [1] it was 10 nM; at Adenosine receptor A3, 11 nM. Also, the concentration for half-maximal inhibition (IC50) on Adenosine receptor A2b was over 30000 nM.
Consider `CC(C)Oc1ccc(-c2cn3c(=O)n(-c4ccccc4)nc3c(N)n2)cc1`, for which the Ki on Adenosine receptor A1 is over 30000 nM; at Adenosine receptor A2a [1] it was 7.4 nM; at Adenosine receptor A3, over 30000 nM. In addition, on Adenosine receptor A2b, the IC50 was over 30000 nM.
Consider `Nc1nc(-c2ccc(OCc3ccccc3)cc2)cn2c(=O)n(-c3ccccc3)nc12`, for which the inhibition constant (Ki) at Adenosine receptor A1 was 3700 nM; on Adenosine receptor A2a [1] it was 708 nM; at Adenosine receptor A3, over 30000 nM. For the same molecule, the IC50 on Adenosine receptor A2b is over 30000 nM.
Take `COc1ccccc1-n1nc2c(N)nc(-c3ccccc3)cn2c1=O`: the inhibition constant Ki was determined as 247 nM at Adenosine receptor A1, 309 nM on Adenosine receptor A2a [1] and 392 nM at Adenosine receptor A3. Also, the concentration for half-maximal inhibition (IC50) on Adenosine receptor A2b is over 30000 nM.
Take `Nc1nc(-c2ccccc2)cn2c(=O)n(-c3ccc(O)cc3)nc12`: the inhibition constant (Ki) turned out to be 18 nM on Adenosine receptor A1, 138 nM at Adenosine receptor A2a [1] and 429 nM at Adenosine receptor A3. Further, the IC50 at Adenosine receptor A2b is over 30000 nM.
Take `O=c1[nH]c(-c2cccc(O)c2)cn2c(=O)n(-c3ccccc3)nc12`: the Ki amounted to 698 nM at Adenosine receptor A1, 4070 nM on Adenosine receptor A2a [1] and 1050 nM at Adenosine receptor A3. Moreover, on Adenosine receptor A2b, the 50% inhibitory concentration (IC50) was over 30000 nM.
